Shown are actives, neighbours in structure and some others; about 3% of the full set was active somewhere.
SIRT5 block: inhibitors of human sirtuin-5 desuccinylase; Q9NXA8; AID 652115; 330,000 tested, 1.1% active; Purified SirT5, succinyl-peptide AMC, trypsin-coupled fluorescence; inhibition, % at 15 µM; in the data active means inhibition above about 15%
Target sequence (Q9NXA8 whole entry, looked up): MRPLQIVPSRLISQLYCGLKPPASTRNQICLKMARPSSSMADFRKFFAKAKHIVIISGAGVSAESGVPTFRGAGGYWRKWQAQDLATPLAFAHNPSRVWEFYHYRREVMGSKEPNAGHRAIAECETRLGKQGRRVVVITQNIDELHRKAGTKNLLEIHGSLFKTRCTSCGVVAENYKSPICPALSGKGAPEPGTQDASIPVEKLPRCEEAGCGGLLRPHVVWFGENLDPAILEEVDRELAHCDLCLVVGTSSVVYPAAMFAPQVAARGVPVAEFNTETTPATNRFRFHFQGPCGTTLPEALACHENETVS
Cneo AK release: causes C. neoformans cell lysis | lysis activity, % at 15 µM | adenylate kinase release luminescence, 4 h; normalised: neutral wells 0, clomiphene wells 100 | 360,000 tested, 0.2% active;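 active means mean lysis activity across replicates of at least 80%, whatever share of replicates individually reach that level; inactive means mean lysis activity below 80%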
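Assay system: Cryptococcus neoformans yeast cells / Dosing: single-point compound dose / Timing: 4 h at 37 °C static, read 1 h later / Measured by: luminescence of released adenylate kinase using an AK detection reagent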
rRNA inh HTS: inhibits bacterial ribosomal RNA function over humanized ribosomes. AID 720706. E. coli WT GFP vs humanized-ribosome RFP mutants, fluorescence, 24 h; stronger effect = lower value; DMSO median 0, no signal -100. GFP signal change (wild-type ribosome), % (test concentration not listed). 350,000 tested, 1.6% active;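 active means significant combined selectivity score with lowered wild-type GFP, culture density cut under 30%, mutant RFP and density less affected; inactive means any of these conditions unmet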
PGC1a acetyl inh: lowers PGC1a acetylation signal in U2OS cells; AlphaScreen anti-acetyl-lysine; with virally co-expressed GCN5 acetyltransferase; inhibition, % at 15.6 µM; 350,000 tested, 0.17% active; AID 651687;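 active means every replicate shows inhibition of at least 40%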
S100A4 MyoIIA: blocks human S100A4 binding to myosin IIA peptide; 360,000 tested, 0.14% active; P26447; inhibition, % at 10.7 µM; S100A4/TAMRA-MyoIIA peptide fluorescence polarization;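 active means mean inhibition of at least 70% across replicates, with every replicate also reaching that level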
Target sequence (P26447 whole entry, looked up): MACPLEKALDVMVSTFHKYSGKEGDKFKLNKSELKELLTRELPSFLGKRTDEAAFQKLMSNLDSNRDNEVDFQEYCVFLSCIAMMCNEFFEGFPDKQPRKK
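Test system – S100A4 monomer (human) · Compound – single-point compound testing · Schedule – 5 min incubation before reading · Probe or stimulus – TAMRA-labelled myosin IIA heavy-chain peptide probe, 5 nM · Benchmarks – neutral control DMSO, positive control TFP · Medium – Calcium-containing HEPES buffer, pH 7.2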
Statin myotox sup: suppression of simvastatin myotoxicity. C2C12 myotubes + simvastatin, ATP luminescence, 48 h; scaled: DMSO 0, geranylgeraniol control 100. rescue of ATP level, % at 7.49 µM. 330,000 tested, 0.78% active;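 active means mean ATP rescue above about 67%, or every replicate alone reaching that limit, limit read from the data, passing the limit was not always enough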;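 further: myotubes were challenged with 10 µM simvastatin during compound exposure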
Hits are given with their value; - = inactive; . = no result given; ! = not active in a repeat.

SMILES	SIRT5 block	Cneo AK release	rRNA inh HTS	PGC1a acetyl inh	S100A4 MyoIIA	Statin myotox sup
C[C@H]1CN([C@@H](C)CO)C(=O)c2cc(C#CC3(O)CCCC3)cnc2O[C@@H]1CN(C)Cc1ccncc1	-	-	-	-	-	-
Cc1nc(N2CCC3(CC2)OCCO3)c2nnn(Cc3ccccc3F)c2n1	.	-	.	-	.	130
O=C(NCc1ccc(F)cc1)[C@H]1[C@H](CO)[C@H]2Cn3c(cccc3=O)[C@@H]1N2Cc1cccnc1	-	-	-	.	-	-
C[C@@H]1CN([C@H](C)CO)S(=O)(=O)c2ccc(C#Cc3ccccc3F)cc2O[C@@H]1CN(C)C(=O)Cc1ccccc1	20!	-	-	-	-	-
COc1cccc(OCc2cc(C(=O)NCc3ccc4c(c3)OCO4)no2)c1	-	-	-32.5	-	-	-
COc1ccc(Sc2cc(C(F)(F)F)nc(-c3ccccn3)n2)cc1	.	-	.	-	.	-
Nc1ccc(Cc2ccc(N)c(C(=O)O)c2)cc1C(=O)O	45.4	-	-	-	-	-
CCOC(=O)Cc1nnc(NC(=O)COc2ccc(C)cc2)s1	.	-	.	-	.	-
O=C(O)CC1(CC(=O)Nc2ccc(F)c(Cl)c2)CCCCC1	-	-	-23.4	-	-	.
C/C(=N\Nc1nc2ccccc2[nH]1)c1ccc2c(c1)OCCO2	-	.	-48	.	-	.
COc1cccc(-c2ccc3c(c2)[C@H]2[C@H](CCN2C(=O)C2CCOCC2)[C@@H](CO)N3)c1	-	-	-	-	-	-
Cc1nc(C)n(C(Oc2ccc(Cl)cc2Cl)C(=O)C(C)(C)C)n1 (centres undefined)	-	-	-18	-	-	-
C[C@@H](NC(=O)C[C@H]1CC[C@H]2[C@@H](COC[C@@H](O)CN2Cc2ccc(C(F)(F)F)cc2)O1)c1ccccc1	17	-	-	-	-	-
COc1cccc(S(=O)(=O)N[C@H]2CC[C@@H](CC(=O)NC3CCC3)O[C@@H]2CO)c1	-	-	-	-	-	-
COc1ccc(/C=C2\N=C(SC)SC2=O)cc1OC	.	-	.	-	.	107
COc1ccc2c3c(n(C)c2c1)[C@H](CO)N(C(=O)C1CCCCC1)CC31CCN(C(=O)c2ccncc2)CC1	.	.	-	-	-	.
C/C=C/c1ccc2c(c1)O[C@H](CN(C)S(=O)(=O)c1ccccc1)[C@H](C)CN([C@@H](C)CO)S2(=O)=O	-	90	-	-	-	-
O=C(CSc1nc2c(cnn2-c2ccc(F)cc2)c(=O)[nH]1)N1CCOCC1	.	-	.	-	.	-
CNC(=O)CSc1nnc(-c2ccco2)n1-c1ccccc1	101	-	-	-	-	-
COc1cc2[nH]c(=O)n(CCCCCC(=O)N3CCN(c4ccccn4)CC3)c(=O)c2cc1OC	24.2	-	-	.	-	-
C[C@H]1CN([C@@H](C)CO)C(=O)c2cc(Br)cnc2O[C@@H]1CN(C)C(=O)NC1CCCC1	-	-	-	-	-	.
C[C@@H]1CN([C@@H](C)CO)C(=O)c2cc(NC(=O)NC3CCCCC3)ccc2O[C@H]1CN(C)C(=O)Nc1cccc2ccccc12	-	-	-	-	-	-
CN(C)c1ccc(P(=O)(OCc2ccccc2)C(O)c2ccccc2)cc1 (centres undefined)	-	.	-20	-	-	-
O=C(Nc1cc(F)ccc1F)N1CC(=O)N2[C@H](C1)[C@@H](c1ccc(C#CC3CCCCC3)cc1)[C@@H]2CO	20.2	.	-	-	-	.
C[C@H]1CN([C@@H](C)CO)C(=O)c2cccc(NC(=O)NC3CCCCC3)c2O[C@H]1CN(C)S(=O)(=O)c1ccc(F)cc1	.	.	-	-	.	-
SMILES	SIRT5 block	Cneo AK release	rRNA inh HTS	PGC1a acetyl inh	S100A4 MyoIIA	Statin myotox sup
O=C(C[C@H]1CC[C@@H]2[C@H](COC[C@@H](O)CN2Cc2ccccc2F)O1)N[C@H]1CCN(Cc2ccccc2)C1	23	-	.	-	-	-
COc1ccccc1CCNC(=O)c1cc(COc2cccc(C(F)(F)F)c2)on1	-	-	-33.5	-	-	-
Cn1c(SCc2ccccc2)nnc1-c1ccncc1	-	-	-	.	-	-
Cc1cccc(-n2c(O)c(C=NC3CCS(=O)(=O)C3)c3ccccc3c2=O)c1 (centres undefined)	.	-	.	-	.	138
COCC#Cc1ccc2c(c1)O[C@@H](CN(C)Cc1ccc3c(c1)OCO3)[C@H](C)CN([C@H](C)CO)S2(=O)=O	-	-	-	-	-	-
CCOC(=O)CN(C(=O)CNC(=O)c1ccco1)C(C(=O)NC1CCCCC1)c1cccs1 (centres undefined)	.	-	.	-	.	124.1
CO[C@@H]1CN(C)C(=O)c2ccc(NC(C)=O)cc2OC[C@H](C)N(C(=O)Cc2ccccn2)C[C@H]1C	16	-	-	-	-	-
COc1ccc(NC(=O)N2CC(=O)N3[C@@H](CO)[C@H](c4ccc(C#CCC5CCCC5)cc4)[C@@H]3C2)cc1	-	.	-	-	-	.
Cc1ccc(S(=O)(=O)N(CC2CO2)c2ccccc2[N+](=O)[O-])cc1 (centres undefined)	-	.	-	79	-	-
CCSc1nc2c(cnn2-c2ccccc2)c(=O)n1N	-	-	-17.4	-	-	.
COc1cccc(/C=N/Nc2nc3ccccc3[nH]2)c1O	-	-	-	-	-	-
C[C@@H]1CN([C@@H](C)CO)C(=O)c2cc(C3=CCCC3)cnc2O[C@H]1CN(C)Cc1cccc(F)c1	-	-	-	-	-	-
Cc1ccsc1C1Nc2ccc3ncccc3c2C2=C1C(=O)CCC2 (centres undefined)	-	-	-	-	-	78.6
CCCNC(=O)[C@H]1[C@H](CO)[C@H]2Cn3c(ccc(-c4ccc(F)cc4)c3=O)[C@@H]1N2CC	-	-	-	-	-	-
CCCC#Cc1cnc2c(c1)C(=O)N([C@@H](C)CO)C[C@H](C)[C@@H](CN(C)C(=O)c1ccc3c(c1)OCO3)O2	-	-	-	-	-	-
COc1cc(CN2CCN(Cc3ccccc3C(F)(F)F)CC2)cc(OC)c1OC	-	-	-	63	-	-
CO[C@H]1CN(C)C(=O)c2ccc(NS(=O)(=O)CC(F)(F)F)cc2OC[C@H](C)N(Cc2cccnc2)C[C@@H]1C	-	-	-	-	-	-
O=C(C[C@@H]1CC[C@H]2[C@@H](COC[C@@H](O)CN2Cc2ccc(Cl)cc2)O1)NCc1cccc(F)c1	-	104	-	-	-	-
O=C(O)c1ccccc1C(=O)N1CCN(c2cccc(Cl)c2)CC1	.	-	.	-	.	84
CCc1nc2ccccc2c(C(=O)OCC(=O)NCCCN2CCCC2=O)c1C	18.7	-	.	-	-	.
COc1ccc(-c2csc3nc(C(C)C)oc(=O)c23)cc1OC	23.6	-	-	-	-	-
CCCNC(=O)N1[C@@H](CO)[C@@H]2c3ccccc3N(C(=O)Nc3cccc(F)c3)C[C@@H]21	-	-	-	-	-	-
[N-]=[N+]=NC[C@H](Cc1ccccc1)N1CC[C@@H](O)CCC1=O	.	-	-	.	-	-
Cc1c(Cl)cccc1NC(=S)N1CCN(C(=O)c2ccco2)CC1	-	-	-28	.	-	-
CCCCn1c(N)c(N(CC(C)C)C(=O)CSCc2ccc(Cl)c(Cl)c2)c(=O)[nH]c1=O	17	-	-	-	-	-
